Data published in the EternaBench riboswitch data.

Tested on: MS2 coat protein
Test: apparent Kd, MS2 coat protein; higher = weaker binding; RNA-MaP array; FMN 200 µM where present
Method in brief: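 Green signal was scaled to red-channel RNA signal and control-cluster median Fmax, and the apparent Kd was taken as the median of filtered per-cluster binding-curve fits. The binding series used SNAP-549-labelled MS2 coat protein from 0.7 or 1.5 nM, doubling to 3 µM, on designs transcribed by stalled E. coli RNA polymerase on Illumina sequencing-chip clusters. Each series ran without and then with constant ligand in 100 mM Tris-HCl pH 7.5, 80 mM KCl, 4 mM MgCl2, BSA, DTT, yeast tRNA and Tween-20.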

[1] = designed as: OFF switch for flavin mononucleotide, no ligand
[2] = ligand present: flavin mononucleotide, designed as: OFF switch for flavin mononucleotide
[3] = designed as: ON switch for flavin mononucleotide, no ligand
[4] = ligand present: flavin mononucleotide, designed as: ON switch for flavin mononucleotide

Sequence | apparent Kd [1] [nM] | apparent Kd [2] [nM] | apparent Kd [3] [nM] | apparent Kd [4] [nM]
GACGGAUGUAUAGGAUAUGCUGAGGAAUACUCAGCAGAAGGAUACAUGAGGAUCACCCAUGUAAUAAUAAUAAUAAUAACCGUC | 12.4 | 27.5 |  | 
GGGUACAGUGAGAAGGUCUGCGGAUUCCUUAACAUGAGGAUCACCCAUGUAGAAGGAUAUCACAGGUAAAGGUCGGCUAACGAU | 5.36 | 6.58 |  | 
CCAUGUUAGCAGGAUAUGCAAUAAAUCUUUUAAGCAGAAGGGCUUACAUGAGGAUCACCCAUGUAUAAUUUCAA | 50.3 | 116 |  | 
AAACCGUGUGGAGGAUAUGCAGUUGAGGUGAGGCGGCAGCUCUAUACGACAGCAGAAGGCCACAUGAGGAUCACCCAUGUAGGU | 107 | 326 |  | 
GCUCACCGUCAGAAGGUACUUAAAAGUUGUGAGUAAGGAUAUGACAUGAGGAUCACCCAUGUAAACGUGGACUUUCACAUACAU | 13.5 | 59.1 |  | 
ACAUUUAAUACAGGAUAUGUAUGUAUACAAUAGAUUGGUUUUAUCACAUCAACAGAAGGGUAGAACAUGAGGAUCACCCAUGUA |  |  | 114 | 79.8
GCCAUCAUAUGAGGAUAUGACACCGAAACGGUGUCAGAAGGCAUGUCGAUAGACAUGAGGAUCACCCAUGUUUACAUGAUGGCA |  |  | 91.5 | 20.7
CCUAUGUGAGGAUAUCACUGGUCUGCUCACUAGAUGAUCAGUGAGAAGGCACAUGAGGAUCACCCAUGUCAGUG | 183 | 41.7 |  | 
CGAACUAAGUAGAAGGCUGUCUUAAAAUAGGACAGAGGAUAUACAUGAGGAUCACCCAUGUACUCCUUUAAUAAGUUCGAAAUA | 5.22 | 6.13 |  | 
UUGCUACAUGAGGAUCACCCAUGUCAGGAUAUUGUGUAUACCGUGGAAGCUGUGUCGAUAAGAAGGGACUGUCU | 26.6 | 30.5 |  | 
GGUGGUGUCCGAGGAUAUCGUUAGGCGUUGUUGCGAGAAGGCGGACAUGAGGAUCACCCAUGUUUGAUAAAAGAGGAGGUUGUG | 86.1 | 130 |  | 
UUAAAUUAGUAGAAGGACGGUGAGUAAGAAGUCGUAGGAUAUACAUAAGACAUGAGGAUCACCCAUGUAAGUUUGUUGGGUAUG | 44.1 | 38.4 |  | 
CCCUAGGGAGGAUAUCCAAUAUAUGACAUGAGGAUCACCCAUGUUUCCACUCGUACCUCCGGAGAAGGCCCAUCCC | 26.3 | 24.5 |  | 
UGUCCGGUCAUAGGAUAUGACAUGAGGAUCACCCAUGUCUGCUUGGCUUGACCGUUGAUCCAUUGUCAGAAGGGUGCCGUUACA | 43.2 | 63.1 |  | 
CCCAUGUUAGGAUAUCGGCUCCGCCGUUCCACAUGGCGCUCCGAGAAGGAACAUGAGGAUCACCCAUGUAAAGA | 39.1 | 140 |  | 
AAGAAGUGAGGAUAUGCUGCUCGUCACUUGCGUGAUGAGUAGCAGAAGGCACAUGAGGAUCACCCAUGUGGAAG | 33.9 | 47.8 |  | 
ACUGUCGCGUGAGGAUAUGGUCUGCAGUGCUGACCAGAAGGCAUGUCGAUAGACAUGAGGAUCACCCAUGUGGUUAGGGCGGCU |  |  | 619 | 298
AAAUAGCUUGAGGAUAUUGGAUUGGAUUCAGUGCGAGAAGGCAAGACAUGAGGAUCACCCAUGUUGUGUUGGGA | 47.2 | 90 |  | 
UAAUCUCAGAUAGGAUAUAUAGGAUAACUUAAGACCUAACAUGAGGAUCACCCAUGUGAUUAUUCGUAGAAGGAUCAUUGAACU |  |  | 254 | 251
AGAUAGCGAAUAGUAAUAAAAGUACAGGAUAUGUUACAUGAGGAUCACCCAUGUAUUGGGUAAGAACAGAAGGGUACGCUAGAG | 144 | 123 |  | 
AUGCAACAUGAGGAUCACCCAUGUGAGGAUAUCGUAUACUACUGUUGCAAUACUUAGACGAGAAGGCACACCGU | 166 | 174 |  | 
GGUGGACAUGAGGAUCACCCAUGUGAGGAUAUCGGCCGGUUCGUGGUGGCUGGCCUCUCGAGAAGGCGCAUAGU | 58.1 | 71.9 |  | 
AACGAGCAGUAGAAGGCGUGUCUACGGACAUGAGGAUCACCCAUGUUGUGACUCCGAAAGGAGCGCGAGGAUAUACUGCUCAAA |  |  | 10.3 | 6.57
GUGGUCAGACAUGAGGAUCACCCAUGUGGAAUAAAUAAGGUACAGGAUAUCUAAUAUAGGAUAUAAGAGAAGGGUAGGUUGGUG |  |  | 75.4 | 78.4
ACACCACAUGAGGAUCACCCAUGUAAAGCGUAGCAAGGAUAUGGGCACGGAUAAUUCCGAUCAGAAGGUGUAACGU |  |  | 51.2 | 118
AUGCGGUCAGGAUAUGCAUGGCGGGACUUGCGUCGUGGCGUGGAGAAGGGACAUGAGGAUCACCCAUGUGGCGA | 77.3 | 82.6 |  | 
CAGUACAGAGGAUAUACAUGAGGAUCACCCAUGUGUUUCAGCUAGGAGACUAGCGAAAGUAGAAGGCUGUACUG | 9.57 | 25.1 |  | 
CGCUACGUUUCGUAGCAGUGUCAUCGAGAAGGCCCUGACAUGAGGAUCACCCAUGUUGUUACAUGGGAGGAUAUCGAUGAUACC |  |  | 12.2 | 5.25

Sequence | apparent Kd [1] [nM] | apparent Kd [2] [nM] | apparent Kd [3] [nM] | apparent Kd [4] [nM]
GGUUGUCAUCGUCAUCCUUUCUGUACAUGAGGAUCACCCAUGUAGGAUAUGCUGCUCUCGGUGUGGCAGAAGGGCGUGUGUGUU | 40.5 | 50.2 |  | 
CGUAGGAUCCAGAAGGCAUGAAACAUGAGGAUCACCCAUGUGAAACACAUGAGGAUAUGGAUCCUACGAAAAGUGCGAAAGCAC |  |  | 4.32 | 4.48
GGGUACAUCGGAGGAUAUCAUGUAAAUACAUGAGGAUCACCCAUGUCGAUGGAGACAUCGGAGAUUGAGAAGGCCGAUGUACCG |  |  | 452 | 25.9
UCUGCCGCCGUGAGGAUAUGCCCGCGCGCCCGCGGGCAGAAGGCACAUGAGGAUCACCCAUGUCCCGCGGCUUU | 15.1 | 39.5 |  | 
UGUUGUAUUACAGGAUAUCUAGUAUUUUUAUCUAGAGAAGGGUAUUCACAUGAGGAUCACCCAUGUAUAUACGAGGAAGUUGUG |  |  | 33.1 | 33.2
AACCUGGUAAAUAAACUCAAUUACAUGAGGAUCACCCAUGUAUAGGAUAUGCAGUGGAAUACACUGCAGAAGGAUACAUCCAGG | 18 | 60.9 |  | 
CAACCGUUGCAGAAGGUUAAAUAAUUUCUCAUCUUGUUUACAUGAGGAUCACCCAUGUAUUUGUUGAAGGAUAUGCAAGUGUUG | 8.58 | 8.21 |  | 
UACAUGAGGAUCACCCAUGUUUUGUCGUGUAUGGUAUUUAUCUAGGAUAUCAUUUUAGUUAGUUAUGAGAAGGAGAAUAUUAAU | 32.2 | 31.6 |  | 
GUCAUGUCAGGAUAUUUUGGUCAACUCAUCGGUCGACCCUAAGAGAAGGGACAUGAGGAUCACCCAUGUUCGCA | 26.8 | 77.8 |  | 
UUUAUAUAGUAAGGAUAUGUAUUAAUUUUAUAGACAGAAGGUACUGACAUGAGGAUCACCCAUGUUUUAGUGUGGGCAUGUAGU | 358 | 549 |  | 
UGGUACUAGGGAGGAUAUGGGAAGAUACAUGAGGAUCACCCAUGUUUAAGAAUGCCGAGAGGCAACUAGAAGGCCCUAGUACGU |  |  | 434 | 19.6
UAGUGAUUGCAAGGAUAUGCUUAUGUUUAAUUUUUUUUAAUAUCUAACAUGAGGAUCACCCAUGUGCAGAAGGUGCUUGAUUUG |  |  | 66.1 | 58.7
AAUAACAGAGGAUAUACUAUUUUAUGUAUUUAUUAUUUUAAACAUGAGGAUCACCCAUGUAGAAGGCUGAGUAA | 23.8 | 21.3 |  | 
GGAACUCAUGUAGGAUAUGCAUGGCGAAGCUACGCAGAAGGACAUGAGGAUCACCCAUGUUCUAGCGUCUGAGUACAGAUGCAA | 126 | 178 |  | 
GAUCCUUCUGUUAGGAUAUGCUUUGGGCUUCCGCAGCAGAAGGAACAUGAGGAUCACCCAUGUCCAAUACCAUC | 42.6 | 41.8 |  | 
GCUGUAUAUGAGAAGGCGAUCAUGAAACAUGAUCGAGGAUAUCAUGUAAACAUGAGGAUCACCCAUGUAUGGGUAUUAAGCAGC |  |  | 280 | 46.6
AGCUACGUUUCGUAGCAGUGUCAUCGAGAAGGCCUCAUUACAUGAGGAUCACCCAUGUGAGCAUGGGAGGAUAUCGAUGAUACA |  |  | 406 | 129
CCGAAUAAGCAGGAUAUCGUAUCGGAAACGAUACGAGAAGGGCUAACAUGAGGAUCACCCAUGUUCCUUAACGG | 22.1 | 23.5 |  | 
GCAAGGCAUGUAGGAUAUCGAGCUCAAAGAGCUCGAGAAGGACAUGAGGAUCACCCAUGUGCUCACAGACAGUGAGCGCCUUGC | 18.4 | 44.4 |  | 
CCGGCUUAGGAGGAUAUAGGAGUCGAUAGACACCUAGAAGGCCUAACAUGAGGAUCACCCAUGUGUCCUACCGG | 17.8 | 61.5 |  | 
GACAAUCUAUCUGAGGAUAUCAUGAAAAAAACAUGAGGAUCACCCAUGUGCAGGAAAACUGCAUAUGAGAAGGCAGAUAGAUUGA |  |  | 708 | 28.7
UGUGGUGGUUAGGAUAUAAUUAGAGGUUACUCGUUAGAAGGAGCUACAUGAGGAUCACCCAUGUGACUGUCCGC | 29.8 | 35.1 |  | 
ACUUGUAAGCAGAAGGCAGUCAUAGUAUUCGUCAUGUAGACAUGAGGAUCACCCAUGUAUAGUACUGAGGAUAUGCUUCGAUAG | 19.3 | 21.7 |  | 
AUCAGCUCGCCAGGAUAUACGUCACUGCGUCAGCAGUGUGGUAAGAUCACAUGAGGAUCACCCAUGUAGAAGGGACGAGCUGAU | 10.3 | 69.2 |  | 
GCGAAUUAGUGAGGAUAUACAUAAUUUAUAACUGUAGAAGGCACAAUCCUCAAGACAUGAGGAUCACCCAUGUGGUAUUACGCU | 151 | 911 |  | 
AUUGUGUGAGGAUAUUAAUAGUAAAUGAAUAGAAUUGUGAUUGAGAAGGCACAUGAGGAUCACCCAUGUUCCUU | 19 | 17.4 |  | 
AGAUACAGGCAGAAGGGUUGGUAAGUUGGGUCAACAGGAUAUGCCUCUGUGACAUGAGGAUCACCCAUGUUACCAAACAGUCUU |  |  | 583 | 49.5
